Values after ≈ are worked out from the molar mass of the structure shown.
What was measured:
Pichia kudriavzevii [1] = assay: Inhibition of Candida krusei E28 growth for 24 hours in vitro.; type: functional; conditions: Pichia kudriavzevii, 24 h; read-out: MIC
In short: (§1)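 NCCLS M27-A broth microdilution in RPMI 1640 with L-glutamine and 0.165 M MOPS, pH 7.0. Isolates kept on Sabouraud dextrose agar. Inoculum 5 × 10^3 cfu/mL final. Compounds were diluted in DMSO (≤2% final) and tested in 2-fold dilutions of 1000–0.24 µmol/L. Incubation at 35 °C, OD540 read at 24 and 48 h. MIC = 80% growth inhibition versus control; assays run twice in duplicate.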

Trichosporon beigelii [2] = assay: Inhibition of Trichosporon beigelli 1188 for 24 hours in vitro.; type: functional; conditions: Trichosporon beigelii, 24 h; read-out: MIC
In short: (§2)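 Microdilution following NCCLS M27-A. Medium: RPMI 1640 with L-glutamine, 0.165 M MOPS, pH 7.0. Final inoculum 5 × 10^3 cfu/mL. Compounds dissolved in DMSO, final ≤2%, serially halved from 1000 to 0.24 µmol/L. Incubated at 35 °C and read at 24 and 48 h. MIC defined as 80% inhibition of control growth; run twice in duplicate.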

Candida tropicalis [3] = assay: Inhibition of Candida tropicalis 156 growth for 24 hours in vitro.; type: functional; conditions: Candida tropicalis, 24 h; read-out: MIC; in short: as §1
Pichia kudriavzevii [4] = assay: Inhibition of Candida krusei ATCC 6258 growth for 48 hours in vitro.; type: functional; conditions: Pichia kudriavzevii, ATCC 6258, 48 h; read-out: MIC; in short: as §1
Clavispora lusitaniae [5] = assay: Inhibition of Candida lusitaniae 2446/I growth for 48 hours in vitro.; type: functional; conditions: Clavispora lusitaniae, 48 h; read-out: MIC; in short: as §1
Candida albicans [6] = assay: Inhibition of Candida albicans ATCC 90028 for 48 hours in vitro.; type: functional; conditions: Candida albicans, ATCC 90028, 48 h; read-out: MIC; in short: as §1
Nakaseomyces glabratus [7] = assay: Inhibition of Candida glabrata 20/I growth for 48 hours in vitro.; type: functional; conditions: Nakaseomyces glabratus, 48 h; read-out: MIC; in short: as §1
Aspergillus fumigatus [8] = assay: Inhibition of Aspergillus fumigatus 231 growth for 24 hours in vitro.; type: functional; conditions: Aspergillus fumigatus, 24 h; read-out: MIC
In short: (§3)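 Filamentous isolates tested by microdilution per NCCLS M27-A in RPMI 1640 plus L-glutamine, buffered with 0.165 M MOPS to pH 7.0. Final inoculum 5 × 10^3 cfu/mL. Compounds in DMSO (final ≤2%), 2-fold series over 1000–0.24 µmol/L. Plates held at 35 °C and read visually after 24 and 48 h. MIC taken as 80% inhibition of control growth; determined twice in duplicate.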

Aspergillus fumigatus [9] = assay: Inhibition of Aspergillus fumigatus 231 growth for 48 hours in vitro.; type: functional; conditions: Aspergillus fumigatus, 48 h; read-out: MIC; in short: as §3
Pichia kudriavzevii [10] = assay: Inhibition of Candida krusei E28 growth for 48 hours in vitro.; type: functional; conditions: Pichia kudriavzevii, 48 h; read-out: MIC; in short: as §1
Candida albicans [11] = assay: Inhibition of Candida albicans ATCC 44859 growth for 24 hours in vitro.; type: functional; conditions: Candida albicans, ATCC 44859, 24 h; read-out: MIC; in short: as §1
Candida tropicalis [12] = assay: Inhibition of Candida tropicalis 156 growth for 48 hours in vitro.; type: functional; conditions: Candida tropicalis, 48 h; read-out: MIC; in short: as §1
Candida parapsilosis [13] = assay: Inhibition of Candida parapsilosis ATCC 22019 growth for 48 hours in vitro.; type: functional; conditions: Lodderomyces parapsilosis, ATCC 22019, 48 h; read-out: MIC; in short: as §1
[14] = Inhibition of Trichophyton mentagrophytes 445 growth for 72 hours in vitro.; type: functional, Arthroderma benhamiae; conditions: Trichophyton benhamiae, 72 h; read-out: MIC
In short: (§4)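 Dermatophyte grown in MOPS-buffered (0.165 M, pH 7.0) RPMI 1640 containing L-glutamine, in an M27-A microdilution format. Inoculum 5 × 10^3 cfu/mL final. Compounds from DMSO stocks (≤2% final), 2-fold dilutions 1000–0.24 µmol/L. Incubated at 35 °C, growth judged visually at 72 and 120 h. MIC endpoint is 80% inhibition relative to control; measured twice in duplicate.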

Candida albicans [15] = assay: Inhibition of Candida albicans ATCC 44859 growth for 48 hours in vitro.; type: functional; conditions: Candida albicans, ATCC 44859, 48 h; read-out: MIC; in short: as §1
[16] = Inhibition of Trichophyton mentagrophytes 445 growth for 120 hours in vitro.; type: functional, Arthroderma benhamiae; conditions: Trichophyton benhamiae, 120 h; read-out: MIC; in short: as §4
Nakaseomyces glabratus [17] = assay: Inhibition of Candida glabrata 20/I growth for 24 hours in vitro.; type: functional; conditions: Nakaseomyces glabratus, 24 h; read-out: MIC; in short: as §1
Pichia kudriavzevii [18] = assay: Inhibition of Candida krusei ATCC 6258 growth for 24 hours in vitro.; type: functional; conditions: Pichia kudriavzevii, ATCC 6258, 24 h; read-out: MIC; in short: as §1
Clavispora lusitaniae [19] = assay: Inhibition of Candida lusitaniae 2446/I growth for 24 hours in vitro.; type: functional; conditions: Clavispora lusitaniae, 24 h; read-out: MIC; in short: as §1
Lichtheimia corymbifera [20] = assay: In vitro inhibition of Absidia corymbifera 272 growth for 48 hours.; type: functional; conditions: Lichtheimia corymbifera, 48 h; read-out: MIC; in short: as §3
Trichosporon beigelii [21] = assay: Inhibition of Trichosporon beigelli 1188 for 48 hours in vitro.; type: functional; conditions: Trichosporon beigelii, 48 h; read-out: MIC; in short: as §2
Candida albicans [22] = assay: Inhibition of Candida albicans ATCC 90028 for 24 hours in vitro.; type: functional; conditions: Candida albicans, ATCC 90028, 24 h; read-out: MIC; in short: as §1
Lichtheimia corymbifera [23] = assay: In vitro inhibition of Absidia corymbifera 272 growth for 24 hours.; type: functional; conditions: Lichtheimia corymbifera, 24 h; read-out: MIC; in short: as §3
Candida parapsilosis [24] = assay: Inhibition of Candida parapsilosis ATCC 22019 growth for 24 hours in vitro.; type: functional; conditions: Lodderomyces parapsilosis, ATCC 22019, 24 h; read-out: MIC; in short: as §1

Q: What does the source list for `COc1ccc(C2=CC(COC(=O)C(C)(C)C)OC2=O)cc1` (stereo not drawn)?
A: MIC (Pichia kudriavzevii [1]): 62.5 µM (≈ 19 µg/mL); MIC (Trichosporon beigelii [2]): 62.5 µM (≈ 19 µg/mL); MIC (Candida tropicalis [3]): 31.2 µM (≈ 9.51 µg/mL); MIC (Pichia kudriavzevii [4]): 62.5 µM (≈ 19 µg/mL); MIC (Clavispora lusitaniae [5]): 31.2 µM (≈ 9.51 µg/mL); MIC (Candida albicans [6]): 31.2 µM (≈ 9.51 µg/mL); MIC (Nakaseomyces glabratus [7]): 31.2 µM (≈ 9.51 µg/mL); MIC (Aspergillus fumigatus [8]): 7.81 µM (≈ 2.38 µg/mL); MIC (Aspergillus fumigatus [9]): 31.2 µM (≈ 9.51 µg/mL); MIC (Pichia kudriavzevii [10]): 125 µM (≈ 38 µg/mL); MIC (Candida albicans [11]): 0.98 µM (≈ 0.298 µg/mL); MIC (Candida tropicalis [12]): 62.5 µM (≈ 19 µg/mL); MIC (Candida parapsilosis [13]): 62.5 µM (≈ 19 µg/mL); MIC [14]: 7.81 µM (≈ 2.38 µg/mL); MIC (Candida albicans [15]): 15.6 µM (≈ 4.76 µg/mL); MIC [16]: 7.81 µM (≈ 2.38 µg/mL); MIC (Nakaseomyces glabratus [17]): 31.2 µM (≈ 9.51 µg/mL); MIC (Pichia kudriavzevii [18]): 62.5 µM (≈ 19 µg/mL); MIC (Clavispora lusitaniae [19]): 31.2 µM (≈ 9.51 µg/mL); MIC (Lichtheimia corymbifera [20]): 125 µM (≈ 38 µg/mL); MIC (Trichosporon beigelii [21]): 62.5 µM (≈ 19 µg/mL); MIC (Candida albicans [22]): 31.2 µM (≈ 9.51 µg/mL); MIC (Lichtheimia corymbifera [23]): 62.5 µM (≈ 19 µg/mL); MIC (Candida parapsilosis [24]): 31.2 µM (≈ 9.51 µg/mL)

Q: Which results are given for `O=C1OC(CO)C=C1c1ccc(Br)cc1` (stereo not drawn)?
A: MIC (Pichia kudriavzevii [1]): 500 µM (≈ 135 µg/mL); MIC (Trichosporon beigelii [2]): 125 µM (≈ 33.6 µg/mL); MIC (Candida tropicalis [3]): 250 µM (≈ 67.3 µg/mL); MIC (Pichia kudriavzevii [4]): 1000 µM (≈ 269 µg/mL); MIC (Clavispora lusitaniae [5]): 250 µM (≈ 67.3 µg/mL); MIC (Candida albicans [6]): 250 µM (≈ 67.3 µg/mL); MIC (Nakaseomyces glabratus [7]): 125 µM (≈ 33.6 µg/mL); MIC (Aspergillus fumigatus [8]): 62.5 µM (≈ 16.8 µg/mL); MIC (Aspergillus fumigatus [9]): 125 µM (≈ 33.6 µg/mL); MIC (Pichia kudriavzevii [10]): 500 µM (≈ 135 µg/mL); MIC (Candida albicans [11]): 31.2 µM (≈ 8.41 µg/mL); MIC (Candida tropicalis [12]): 500 µM (≈ 135 µg/mL); MIC (Candida parapsilosis [13]): 500 µM (≈ 135 µg/mL); MIC [14]: 15.6 µM (≈ 4.21 µg/mL); MIC (Candida albicans [15]): 62.5 µM (≈ 16.8 µg/mL); MIC [16]: 15.6 µM (≈ 4.21 µg/mL); MIC (Nakaseomyces glabratus [17]): 125 µM (≈ 33.6 µg/mL); MIC (Pichia kudriavzevii [18]): 500 µM (≈ 135 µg/mL); MIC (Clavispora lusitaniae [19]): 250 µM (≈ 67.3 µg/mL); MIC (Lichtheimia corymbifera [20]): 250 µM (≈ 67.3 µg/mL); MIC (Trichosporon beigelii [21]): 500 µM (≈ 135 µg/mL); MIC (Candida albicans [22]): 250 µM (≈ 67.3 µg/mL); MIC (Lichtheimia corymbifera [23]): 250 µM (≈ 67.3 µg/mL); MIC (Candida parapsilosis [24]): 250 µM (≈ 67.3 µg/mL)

Reference: ChEMBL document CHEMBL1134691, “3-Phenyl-5-acyloxymethyl-2H,5H-furan-2-ones: synthesis and biological activity of a novel group of potential antifungal drugs” (2001)
